Measurements taken from ChEMBL document CHEMBL4007470, “Discovery of a 2'-fluoro-2'-C-methyl C-nucleotide HCV polymerase inhibitor and a phosphoramidate prodrug with favorable properties” (Bioorg Med Chem Lett, 2017).
pEC50, pIC50: −log10 of the molar value. ≈ marks a conversion by molar mass, not a printed value.

Key:
[1] = Prodrug activation in Syrian golden hamster liver assessed as triphosphate metabolite formation at 5 mg equivalents/kg, po after 1 hr by LC-MS/MS analysis; assay type: ADME, organism-based, Mesocricetus auratus; settings: in vivo
In short: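 Golden Syrian hamsters (groups of 12) dosed orally at 5 mg-eq/kg in EtOH/PEG400/water buffered with 50 mM pH 4 citrate. Livers harvested under isoflurane at 1 h and extracted in cold KOH/EDTA/70% MeOH with Cl-ATP. Triphosphate measured by LC/MS/MS, with endogenous ATP checked for sample stability.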

[2] = Half life in human intestinal S9 fractions at 2 uM by LC-MS/MS analysis; assay type: ADME, Intestine
In short: (§1)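 Compound at 2 μM incubated with S9 fractions at 37 °C for 90 min with NADPH and UDPGA. Quenched with aqueous acetonitrile/methanol containing internal standard and analysed by LC-MS/MS. Half-life from an exponential fit assuming first-order kinetics. Hepatic extraction predicted from half-life using the well-stirred model.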

[3] = Hepatic extraction in hamster liver S9 fractions at 2 uM by LC-MS/MS analysis; assay type: ADME; settings: cricetinae, liver S9 fractions; read-out: ERH; in short: as §1
[4] = Hepatic extraction in human liver S9 fractions at 2 uM by LC-MS/MS analysis; assay type: ADME; settings: liver S9 fractions, read-out: ERH; in short: as §1
[5] = Solubility of the compound in pH 7.4 solution; assay type: physicochemical
In short: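 Solubility measured at pH 7.4 using amorphous material.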

Hepatitis C virus [6] = experiment: Antiviral activity against HCV genotype 4a infected in human HuH7 cells by luciferase reporter gene assay; assay type: functional, cell-based, Hepacivirus hominis; settings: Hepatitis C virus, genotype 4a, Huh-7
[7] = Half life in hamster intestinal S9 fractions at 2 uM by LC-MS/MS analysis; assay type: ADME, Intestine; settings: cricetinae, intestinal S9 fractions
[8] = Half life in hamster plasma at 2 uM by LC-MS/MS analysis; assay type: ADME, cell-free; settings: cricetinae
In short: (§2)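 Compound at 2 μM incubated in plasma at 37 °C for up to 4 h. Aliquots quenched with 9 volumes of acetonitrile containing internal standard, then centrifuged. Supernatant analysed by LC-MS/MS.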

[9] = Permeability of the compound from basolateral to apical side in human Caco2 cells at 10 uM; assay type: ADME, cell-based, Caco-2; settings: Caco-2, read-out: permeability
In short: (§3)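 Caco-2 permeability at 10 μM compound, measured in apical-to-basolateral and basolateral-to-apical directions.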

Hepatitis C virus [10] = experiment: Antiviral activity against HCV genotype 1a infected in human HuH7 cells by luciferase reporter gene assay; assay type: functional, cell-based, Hepacivirus hominis, subtype 1a; settings: Hepatitis C virus, subtype 1a, Huh-7
Plasma = experiment: Stability in rat plasma at 2 uM up to 4 hrs by LC-MS/MS analysis; assay type: ADME, cell-free; in short: as §2
[11] = Permeability of the compound from apical to basolateral side in human Caco2 cells at 10 uM; assay type: ADME, cell-based, Caco-2; settings: Caco-2, read-out: permeability; in short: as §3
Hepatitis C virus [12] = experiment: Antiviral activity against HCV genotype 1b infected in human HuH7 cells by luciferase reporter gene assay; assay type: functional, cell-based, Hepacivirus hominis; settings: Hepatitis C virus, genotype 1b, Huh-7
In short: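 Luciferase-reporter genotype 1b subgenomic replicon in Huh-7 cells; EC50 is concentration giving 50% inhibition. Values are averages of at least three repeats.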

[13] = Half life in human plasma at 2 uM by LC-MS/MS analysis; assay type: ADME, cell-free; in short: as §2
[14] = tested on: RNA-directed RNA polymerase (Hepacivirus hominis), O39930 [UNDEFINED MUTATION]; experiment: Inhibition of HCV genotype 1b wild-type NS5B RNA dependent RNA polymerase S282T mutant relative to control; settings: Hepatitis C virus subtype 1b
[15] = Inhibition of HCV genotype 1b wild-type NS5B RNA dependent RNA polymerase; design: species or system Hepatitis C virus subtype 1b

CC(C)OC(=O)C(C)(C)NP(=O)(OC[C@H]1O[C@@H](c2ccc3c(N)ncnn23)[C@](C)(F)[C@@H]1O)Oc1ccccc1 (stereo partly drawn)
liver triphosphate concentration [1]: 1.29 µM | half-life at 2 µM [2]: > 789 min | hepatic extraction ratio at 2 µM [3]: 0.86 | hepatic extraction ratio at 2 µM [4]: 0.65 | solubility [5]: 657 µg/mL (≈ 1160 µM) | pEC50 (Hepatitis C virus [6]): 5.96 | half-life at 2 µM [7]: 106 min | half-life at 2 µM [8]: 124 min | Papp B→A at 10 µM [9]: 17.6 ×10⁻⁶ cm/s | pEC50 (Hepatitis C virus [10]): 5.30 | Stability (Plasma): Unstable | Papp A→B at 10 µM [11]: 4.2 ×10⁻⁶ cm/s | pEC50 (Hepatitis C virus [12]): 4.38 | half-life at 2 µM [13]: 155 min

C[C@@]1(F)[C@H](O)[C@@H](COP(=O)(O)OP(=O)(O)OP(=O)(O)O)O[C@@]1(C#N)c1ccc2c(N)ncnn12 [GS-441326]
fold change (FC) [14]: 6 | pEC50 (Hepatitis C virus [12]): < 4.05 | pIC50 [15]: 6.38

C[C@@]1(O)[C@H](O)[C@@H](COP(=O)(O)OP(=O)(O)OP(=O)(O)O)O[C@H]1c1ccc2c(N)ncnn12
fold change (FC) [14]: > 30 | pEC50 (Hepatitis C virus [12]): < 4.05 | pIC50 [15]: 6.54

CCOC(=O)C1(NP(=O)(OC[C@H]2O[C@@H](c3cnc4c(N)ncnn34)[C@](C)(F)[C@@H]2O)Oc2ccccc2)CCC1 (stereo partly drawn)
half-life at 2 µM [2]: 175 min | hepatic extraction ratio at 2 µM [3]: 0.91 | hepatic extraction ratio at 2 µM [4]: 0.88 | pEC50 (Hepatitis C virus [6]): 6.85 | half-life at 2 µM [7]: 70 min | half-life at 2 µM [8]: 420 min | pEC50 (Hepatitis C virus [10]): 6.48 | pEC50 (Hepatitis C virus [12]): 6.18 | half-life at 2 µM [13]: 668 min

CCOC(=O)C(C)(C)NP(=O)(OC[C@H]1O[C@@H](c2cnc3c(N)ncnn23)[C@](C)(F)[C@@H]1O)Oc1ccccc1 (stereo partly drawn)
half-life at 2 µM [2]: 129 min | hepatic extraction ratio at 2 µM [3]: 0.83 | hepatic extraction ratio at 2 µM [4]: 0.62 | pEC50 (Hepatitis C virus [6]): 6.82 | half-life at 2 µM [7]: 100 min | half-life at 2 µM [8]: 498 min | pEC50 (Hepatitis C virus [10]): 6.23 | pEC50 (Hepatitis C virus [12]): 6.10 | half-life at 2 µM [13]: 461 min

CC[C@H](C)OC(=O)[C@@H](C)NP(=O)(OC[C@H]1O[C@@H](c2cnc3c(N)ncnn23)[C@](C)(F)[C@@H]1O)Oc1ccccc1 (stereo partly drawn)
pEC50 (Hepatitis C virus [6]): 5.68 | pEC50 (Hepatitis C virus [10]): 5.10 | pEC50 (Hepatitis C virus [12]): 5.14

CC(C)OC(=O)C1(NP(=O)(OC[C@H]2O[C@@H](c3cnc4c(N)ncnn34)[C@](C)(F)[C@@H]2O)Oc2ccccc2)CCCCC1 (stereo partly drawn)
pEC50 (Hepatitis C virus [10]): 4.17 | pEC50 (Hepatitis C virus [12]): 4.08

CC(C)OC(=O)C1(NP(=O)(OC[C@H]2O[C@@H](c3cnc4c(N)ncnn34)[C@](C)(F)[C@@H]2O)Oc2ccccc2)CCCC1 (stereo partly drawn)
pEC50 (Hepatitis C virus [6]): 5.41 | pEC50 (Hepatitis C virus [10]): 4.95 | pEC50 (Hepatitis C virus [12]): 4.29

CC[C@H](NP(=O)(OC[C@H]1O[C@@H](c2cnc3c(N)ncnn23)[C@](C)(F)[C@@H]1O)Oc1ccccc1)C(=O)OC(C)C (stereo partly drawn)
pEC50 (Hepatitis C virus [6]): 5.70 | pEC50 (Hepatitis C virus [10]): 5.59 | pEC50 (Hepatitis C virus [12]): 5.25

CCOC(=O)[C@@H](C)NP(=O)(OC[C@H]1O[C@@H](c2cnc3c(N)ncnn23)[C@](C)(F)[C@@H]1O)Oc1ccccc1 (stereo partly drawn)
half-life at 2 µM [2]: > 789 min | hepatic extraction ratio at 2 µM [3]: 0.84 | hepatic extraction ratio at 2 µM [4]: 0.28 | pEC50 (Hepatitis C virus [6]): 5.24 | half-life at 2 µM [7]: 192 min | half-life at 2 µM [8]: 316 min | pEC50 (Hepatitis C virus [10]): 4.83 | pEC50 (Hepatitis C virus [12]): 4.58 | half-life at 2 µM [13]: 683 min

CCOC(=O)C1(NP(=O)(OC[C@H]2O[C@@H](c3cnc4c(N)ncnn34)[C@](C)(F)[C@@H]2O)Oc2ccccc2)CCCC1 (stereo partly drawn)
pEC50 (Hepatitis C virus [6]): 6.42 | pEC50 (Hepatitis C virus [10]): 6.00 | pEC50 (Hepatitis C virus [12]): 5.70

CC(C)C[C@H](NP(=O)(OC[C@H]1O[C@@H](c2ccc3c(N)ncnn23)[C@](C)(F)[C@@H]1O)Oc1ccccc1)C(=O)OC(C)C (stereo partly drawn)
pEC50 (Hepatitis C virus [6]): 6.23 | pEC50 (Hepatitis C virus [10]): 6.13 | pEC50 (Hepatitis C virus [12]): 6.16

CCOC(=O)[C@H](Cc1ccccc1)NP(=O)(OC[C@H]1O[C@@H](c2cnc3c(N)ncnn23)[C@](C)(F)[C@@H]1O)Oc1ccccc1 (stereo partly drawn)
pEC50 (Hepatitis C virus [10]): 5.77 | pEC50 (Hepatitis C virus [12]): 5.66

CC(C)OC(=O)C1(NP(=O)(OC[C@H]2O[C@@H](c3cnc4c(N)ncnn34)[C@](C)(F)[C@@H]2O)Oc2ccccc2)CCOCC1 (stereo partly drawn)
pEC50 (Hepatitis C virus [6]): 5.15 | pEC50 (Hepatitis C virus [10]): 4.84 | pEC50 (Hepatitis C virus [12]): 4.54

CCC[C@H](NP(=O)(OC[C@H]1O[C@@H](c2cnc3c(N)ncnn23)[C@](C)(F)[C@@H]1O)Oc1ccccc1)C(=O)OCC (stereo partly drawn)
pEC50 (Hepatitis C virus [6]): 6.57 | pEC50 (Hepatitis C virus [10]): 6.41 | pEC50 (Hepatitis C virus [12]): 6.19

CC[C@@H](C)OC(=O)C1(NP(=O)(OC[C@H]2O[C@@H](c3cnc4c(N)ncnn34)[C@](C)(F)[C@@H]2O)Oc2ccccc2)CCC1 (stereo partly drawn)
pEC50 (Hepatitis C virus [6]): 6.46 | pEC50 (Hepatitis C virus [10]): 5.19 | pEC50 (Hepatitis C virus [12]): < 4.06

CC(C)(C)COC(=O)C(C)(C)NP(=O)(OC[C@H]1O[C@@H](c2cnc3c(N)ncnn23)[C@](C)(F)[C@@H]1O)Oc1ccccc1 (stereo partly drawn)
pEC50 (Hepatitis C virus [6]): 5.37 | pEC50 (Hepatitis C virus [10]): 5.21 | pEC50 (Hepatitis C virus [12]): 4.69
